Measurements as given in ChEMBL document CHEMBL1137338, “Effects of substitution on 9-(3-bromo-4-fluorophenyl)-5,9-dihydro-3H,4H-2,6-dioxa-4- azacyclopenta[b]naphthalene-1,8-dione, a dihydropyridine ATP-sensitive potassium channel opener” (J Med Chem, 2006).

Biological target: Sulfonylurea receptor 2, Kir6.2 (Homo sapiens, UniProt O60706+Q14654)
Assay: Ability to open human urinary bladder Kir6.2 channel containing SUR2B in Ltk cells by FLIPR assay
Assay type: functional, cell-based
Procedure, shortened: (§1)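 Ltk- cells stably transfected with the Kir6.2/SUR2B exon 17- splice variant. Membrane potential was followed with DiBAC dye in a 96-well cell-based kinetic fluorescence (FLIPR) assay. The highest concentration tested was 10 µM. Each compound's maximal fluorescence response was expressed as % of the response to the reference opener.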

Sequence of Sulfonylurea receptor 2, Kir6.2 (Q14654 whole entry): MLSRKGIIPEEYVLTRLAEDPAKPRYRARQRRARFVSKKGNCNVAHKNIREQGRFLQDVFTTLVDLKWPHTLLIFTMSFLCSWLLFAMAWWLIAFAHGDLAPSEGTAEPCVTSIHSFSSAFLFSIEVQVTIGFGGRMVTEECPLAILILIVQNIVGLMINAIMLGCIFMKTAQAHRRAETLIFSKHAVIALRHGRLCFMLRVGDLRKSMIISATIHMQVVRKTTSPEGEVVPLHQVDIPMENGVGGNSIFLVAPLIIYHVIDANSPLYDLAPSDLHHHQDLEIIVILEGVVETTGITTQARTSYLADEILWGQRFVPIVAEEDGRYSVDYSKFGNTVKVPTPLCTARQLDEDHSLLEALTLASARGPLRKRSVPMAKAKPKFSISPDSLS
Sequence of Sulfonylurea receptor 2, Kir6.2 (O60706 whole entry): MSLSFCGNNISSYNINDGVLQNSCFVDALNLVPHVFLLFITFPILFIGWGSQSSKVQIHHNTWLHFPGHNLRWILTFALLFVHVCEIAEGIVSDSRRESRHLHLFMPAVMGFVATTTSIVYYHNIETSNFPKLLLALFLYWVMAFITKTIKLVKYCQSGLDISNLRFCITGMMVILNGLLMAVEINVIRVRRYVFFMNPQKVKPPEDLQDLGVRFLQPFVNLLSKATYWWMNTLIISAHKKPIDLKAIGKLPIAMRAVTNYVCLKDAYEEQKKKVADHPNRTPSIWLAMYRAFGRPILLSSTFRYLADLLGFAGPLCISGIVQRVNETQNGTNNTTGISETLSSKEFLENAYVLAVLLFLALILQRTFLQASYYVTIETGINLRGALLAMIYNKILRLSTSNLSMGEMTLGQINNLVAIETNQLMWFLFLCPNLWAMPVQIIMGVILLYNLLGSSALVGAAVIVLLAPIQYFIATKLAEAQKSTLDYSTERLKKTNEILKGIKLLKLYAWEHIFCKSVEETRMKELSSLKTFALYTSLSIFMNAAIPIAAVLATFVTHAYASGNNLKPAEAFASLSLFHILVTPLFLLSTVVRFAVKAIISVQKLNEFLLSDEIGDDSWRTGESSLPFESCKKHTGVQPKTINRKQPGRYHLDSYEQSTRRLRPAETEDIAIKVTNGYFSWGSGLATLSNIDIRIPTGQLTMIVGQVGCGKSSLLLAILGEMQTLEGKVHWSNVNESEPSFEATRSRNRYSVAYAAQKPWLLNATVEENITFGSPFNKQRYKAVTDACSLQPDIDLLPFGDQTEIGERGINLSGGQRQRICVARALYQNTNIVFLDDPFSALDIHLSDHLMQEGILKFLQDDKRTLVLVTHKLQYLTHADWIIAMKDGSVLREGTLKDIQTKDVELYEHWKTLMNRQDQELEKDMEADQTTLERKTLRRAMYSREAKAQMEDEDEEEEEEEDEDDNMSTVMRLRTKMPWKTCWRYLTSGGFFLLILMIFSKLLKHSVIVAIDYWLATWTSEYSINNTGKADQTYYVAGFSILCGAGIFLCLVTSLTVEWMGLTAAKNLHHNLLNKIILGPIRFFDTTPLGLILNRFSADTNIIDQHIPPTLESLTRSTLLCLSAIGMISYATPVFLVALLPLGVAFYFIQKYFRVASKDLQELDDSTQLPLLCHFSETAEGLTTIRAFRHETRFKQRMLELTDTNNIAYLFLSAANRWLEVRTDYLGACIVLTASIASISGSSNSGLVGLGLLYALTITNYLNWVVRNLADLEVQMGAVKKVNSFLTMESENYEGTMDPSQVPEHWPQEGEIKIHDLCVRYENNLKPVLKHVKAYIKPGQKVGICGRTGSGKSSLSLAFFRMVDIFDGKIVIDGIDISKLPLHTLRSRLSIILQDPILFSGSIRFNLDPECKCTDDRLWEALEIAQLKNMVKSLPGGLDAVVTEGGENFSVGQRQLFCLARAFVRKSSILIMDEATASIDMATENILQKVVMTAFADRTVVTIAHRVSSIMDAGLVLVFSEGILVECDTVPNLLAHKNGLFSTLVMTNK

EC50	Compound
3630 nM	CC[C@H]1OCC(O)=C2C1=NC1=C(C(=O)COC1)[C@H]2c1ccc(F)c(Cl)c1 (stereo in doubt; 72a) [listing 1 of 2 here]
> 10000 nM	CC[C@H]1OCC(O)=C2C1=NC1=C(C(=O)COC1)[C@H]2c1ccc(F)c(Cl)c1 (stereo in doubt; 72b)
1290 nM	CC[C@H]1OCC(O)=C2C1=NC1=C(C(=O)COC1)[C@H]2c1ccc(F)c(I)c1 (stereo in doubt; 73a) [listing 1 of 2 here]
2950 nM	CC[C@H]1OCC(O)=C2C1=NC1=C(C(=O)COC1)[C@H]2c1ccc(F)c(I)c1 (stereo in doubt; 73b)
468 nM	CC[C@H]1OCC(O)=C2C1=NC1=C(C(=O)COC1)[C@H]2c1ccc(Cl)c(Cl)c1 (stereo in doubt; 74a)
759 nM	CC[C@H]1OCC(O)=C2C1=NC1=C(C(=O)COC1)[C@H]2c1ccc(Cl)c(Br)c1 (stereo in doubt; 75a)
5500 nM	CC[C@H]1OCC(O)=C2C1=NC1=C(C(=O)COC1)[C@H]2c1ccc(Cl)c(Br)c1 (stereo in doubt; 75b)
1620 nM	CC[C@H]1OCC(O)=C2C1=NC1=C(C(=O)COC1)[C@H]2c1ccc(Br)c(Cl)c1 (stereo in doubt; 76a)
309 nM	CC[C@H]1OCC(O)=C2C1=NC1=C(C(=O)COC1)[C@H]2c1ccc(Br)c(Br)c1 (stereo in doubt; 77a)
427 nM	CC[C@H]1OCC(O)=C2C1=NC1=C(C(=O)COC1)[C@H]2c1ccc(Br)c(Br)c1 (stereo in doubt; 77b)
724 nM	CC[C@H]1OCC(O)=C2C1=NC1=C(C(=O)COC1)[C@H]2c1ccc(C)c(Br)c1 (stereo in doubt; 78a)
5620 nM	CC[C@H]1OCC(O)=C2C1=NC1=C(C(=O)COC1)[C@H]2c1ccc(C)c(Br)c1 (stereo in doubt; 78b)

Biological target: Sulfonylurea receptor 2, Kir6.2 (Homo sapiens) (UniProt Q14654+O60706)
Assay: Ability to open human urinary bladder Kir6.2 containing SUR2B in Ltk cells by FLIPR assay relative to P1075
Assay type: functional, cell-based
Procedure, shortened: as §1

Efficacy	Compound
61%	CCCC[C@H]1OC(O)=C2C1=NC1=C(C(=O)COC1)[C@H]2c1ccc(F)c(Br)c1 (racemic)
90%	CCC[C@@H]1OC(O)=C2C1=NC1=C(C(=O)COC1)[C@H]2c1ccc(F)c(Br)c1 (racemic)
119%	CCC[C@H]1OC(O)=C2C1=NC1=C(C(=O)COC1)[C@H]2c1ccc(Br)c(Br)c1 (racemic)
97%	CCC[C@H]1OC(O)=C2C1=NC1=C(C(=O)COC1)[C@H]2c1ccc(Br)c(Cl)c1 (racemic)
104%	CCC[C@H]1OC(O)=C2C1=NC1=C(C(=O)COC1)[C@H]2c1ccc(C)c(Br)c1 (racemic)
120%	CCC[C@H]1OC(O)=C2C1=NC1=C(C(=O)COC1)[C@H]2c1ccc(Cl)c(Br)c1 (racemic)
95%	CCC[C@H]1OC(O)=C2C1=NC1=C(C(=O)COC1)[C@H]2c1ccc(Cl)c(Cl)c1 (racemic)
42%	CCC[C@H]1OC(O)=C2C1=NC1=C(C(=O)COC1)[C@H]2c1ccc(F)c(Cl)c1 (racemic)
105%	CCC[C@H]1OC(O)=C2C1=NC1=C(C(=O)COC1)[C@H]2c1ccc(F)c(I)c1 (racemic)
74%	CC[C@@H]1OC(O)=C2C1=NC1=C(C(=O)COC1)[C@H]2c1ccc(F)c(Br)c1 (racemic)
60%	CC[C@@H]1OCC(O)=C2C1=NC1=C(C(=O)COC1)[C@H]2c1ccc(F)c(Br)c1 (racemic)
70%	CC[C@H]1OC(O)=C2C1=NC1=C(C(=O)C(C)(C)OC1)[C@H]2c1ccc(F)c(Br)c1 (racemic)
48%	CC[C@H]1OC(O)=C2C1=NC1=C(C(=O)COC1(C)C)[C@H]2c1ccc(F)c(Br)c1 (racemic)
76%	CC[C@H]1OCC(O)=C2C1=NC1=C(C(=O)COC1)[C@H]2c1ccc(Br)c(Br)c1 (racemic)
46%	CC[C@H]1OCC(O)=C2C1=NC1=C(C(=O)COC1)[C@H]2c1ccc(Br)c(Cl)c1 (racemic)
70%	CC[C@H]1OCC(O)=C2C1=NC1=C(C(=O)COC1)[C@H]2c1ccc(C)c(Br)c1 (racemic)
70%	CC[C@H]1OCC(O)=C2C1=NC1=C(C(=O)COC1)[C@H]2c1ccc(Cl)c(Br)c1 (racemic)
47%	CC[C@H]1OCC(O)=C2C1=NC1=C(C(=O)COC1)[C@H]2c1ccc(F)c(I)c1 (racemic)
103%	COC[C@H]1OC(O)=C2C1=NC1=C(C(=O)COC1)[C@H]2c1ccc(F)c(Br)c1 (racemic)
100%	C[C@@H]1OC(O)=C2C1=NC1=C(C(=O)COC1)[C@H]2c1ccc(F)c(Br)c1 (racemic)

Efficacy	Compound
81%	C[C@@H]1OCC2=C(C1=O)[C@@H](c1ccc(F)c(Br)c1)C1=C(O)OCC1=N2 (racemic)
104%	C[C@@H]1OCC2=C(C1=O)[C@H](c1ccc(F)c(Br)c1)C1=C(O)OCC1=N2 (racemic)
75%	C[C@H]1OC(O)=C2C1=NC1=C(C(=O)COC1)[C@H]2c1ccc(F)c(Br)c1 (racemic)
104%	CC1(C)OCC2=C(C1=O)C(c1ccc(F)c(Br)c1)C1=C(O)OCC1=N2 (single isomer, unassigned; (+))
92%	O=C1COCC2=C1C(c1ccc(F)c(Br)c1)C1=C(O)OCC1=N2 (stereo in doubt; 6)
94%	C[C@@H]1OCC2=C(C1=O)[C@@H](c1ccc(F)c(Br)c1)C1=C(O)OCC1=N2 (stereo in doubt; 7b)
86%	CC1(C)OCC2=C(C1=O)C(c1ccc(F)c(Br)c1)C1=C(O)OCC1=N2 (stereo in doubt; 9)
77%	CC1(C)OCC2=C(C1=O)C(c1ccc(F)c(Br)c1)C1=C(O)OCC1=N2 (stereo in doubt; 9b)
89%	C[C@@H]1OC(O)=C2C1=NC1=C(C(=O)COC1)[C@H]2c1ccc(F)c(Br)c1 (stereo in doubt; 17b)
86%	C[C@H]1OC(O)=C2C1=NC1=C(C(=O)COC1)[C@H]2c1ccc(F)c(Br)c1 (stereo in doubt; 18a)
85%	C[C@H]1OC(O)=C2C1=NC1=C(C(=O)COC1)[C@H]2c1ccc(F)c(Br)c1 (stereo in doubt; 18b)
101%	CC[C@@H]1OC(O)=C2C1=NC1=C(C(=O)COC1)[C@H]2c1ccc(F)c(Br)c1 (stereo in doubt; 20a)
85%	CC[C@@H]1OC(O)=C2C1=NC1=C(C(=O)COC1)[C@H]2c1ccc(F)c(Br)c1 (stereo in doubt; 20b)
82%	CCC[C@@H]1OC(O)=C2C1=NC1=C(C(=O)COC1)[C@H]2c1ccc(F)c(Br)c1 (stereo in doubt; 22a)
66%	CCC[C@@H]1OC(O)=C2C1=NC1=C(C(=O)COC1)[C@H]2c1ccc(F)c(Br)c1 (stereo in doubt; 22b)
75%	CCC[C@H]1OC(O)=C2C1=NC1=C(C(=O)COC1)[C@H]2c1ccc(F)c(Br)c1 (stereo in doubt; 23a)
95%	COC[C@H]1OC(O)=C2C1=NC1=C(C(=O)COC1)[C@H]2c1ccc(F)c(Br)c1 (stereo in doubt; 25a)
104%	COC[C@H]1OC(O)=C2C1=NC1=C(C(=O)COC1)[C@H]2c1ccc(F)c(Br)c1 (stereo in doubt; 25b)
62%	CCCC[C@H]1OC(O)=C2C1=NC1=C(C(=O)COC1)[C@H]2c1ccc(F)c(Br)c1 (stereo in doubt; 29a)
66%	CC(C)C[C@H]1OC(O)=C2C1=NC1=C(C(=O)COC1)[C@H]2c1ccc(F)c(Br)c1 (stereo in doubt; 31a)

Efficacy	Compound
89%	CC[C@H]1OC(O)=C2C1=NC1=C(C(=O)C(C)(C)OC1)[C@H]2c1ccc(F)c(Br)c1 (stereo in doubt; 36a)
77%	CC[C@H]1OC(O)=C2C1=NC1=C(C(=O)COC1(C)C)[C@H]2c1ccc(F)c(Br)c1 (stereo in doubt; 38a)
74%	CCC[C@H]1OC(O)=C2C1=NC1=C(C(=O)COC1)[C@H]2c1ccc(F)c(Cl)c1 (stereo in doubt; 39a)
81%	CCC[C@H]1OC(O)=C2C1=NC1=C(C(=O)COC1)[C@H]2c1ccc(F)c(I)c1 (stereo in doubt; 41a)
87%	CCC[C@H]1OC(O)=C2C1=NC1=C(C(=O)COC1)[C@H]2c1ccc(Cl)c(Cl)c1 (stereo in doubt; 42a)
62%	CCC[C@H]1OC(O)=C2C1=NC1=C(C(=O)COC1)[C@H]2c1ccc(Cl)c(Cl)c1 (stereo in doubt; 42b)
90%	CCC[C@H]1OC(O)=C2C1=NC1=C(C(=O)COC1)[C@H]2c1ccc(Cl)c(Br)c1 (stereo in doubt; 43a)
99%	CCC[C@H]1OC(O)=C2C1=NC1=C(C(=O)COC1)[C@H]2c1ccc(Cl)c(Br)c1 (stereo in doubt; 43b)
121%	CCC[C@H]1OC(O)=C2C1=NC1=C(C(=O)COC1)[C@H]2c1ccc(Br)c(Cl)c1 (stereo in doubt; 44a)
92%	CCC[C@H]1OC(O)=C2C1=NC1=C(C(=O)COC1)[C@H]2c1ccc(Br)c(Cl)c1 (stereo in doubt; 44b)
104%	CCC[C@H]1OC(O)=C2C1=NC1=C(C(=O)COC1)[C@H]2c1ccc(Br)c(Br)c1 (stereo in doubt; 45a)
108%	CCC[C@H]1OC(O)=C2C1=NC1=C(C(=O)COC1)[C@H]2c1ccc(Br)c(Br)c1 (stereo in doubt; 45b)
81%	CCC[C@H]1OC(O)=C2C1=NC1=C(C(=O)COC1)[C@H]2c1ccc(C)c(Br)c1 (stereo in doubt; 46a)
87%	CCC[C@H]1OC(O)=C2C1=NC1=C(C(=O)COC1)[C@H]2c1ccc(C)c(Br)c1 (stereo in doubt; 46b)
87%	CC[C@@H]1OCC(O)=C2C1=NC1=C(C(=O)COC1)[C@H]2c1ccc(F)c(Br)c1 (stereo in doubt; 70a)
94%	CC[C@@H]1OCC(O)=C2C1=NC1=C(C(=O)COC1)[C@H]2c1ccc(F)c(Br)c1 (stereo in doubt; 70b)
66%	CC[C@H]1OCC(O)=C2C1=NC1=C(C(=O)COC1)[C@H]2c1ccc(F)c(Cl)c1 (stereo in doubt; 72a) [listing 2 of 2 here]
69%	CC[C@H]1OCC(O)=C2C1=NC1=C(C(=O)COC1)[C@H]2c1ccc(F)c(I)c1 (stereo in doubt; 73a) [listing 2 of 2 here]
